# Laboratory results taken from PubChem BioAssay AID602126 (Broad Institute, 2011).
# The source made the active and inactive calls.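 How the source made its calls: active means compounds cutting cell ATP light whose fitted AC50 is at most double the top dose tried; inconclusive means flat moderate signal loss, or an unreliable curve fit; inactive means the rest.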
# System: ldlA[mSR-BI] CHO cells viability, CellTiter-Glo ATP luminescence, 24 h
# Assay: cytotoxicity in ldlA[mSR-BI] CHO cells, dose response, cytotoxicity control for SR-BI HDL uptake inhibitor project, cell-based, CellTiter-Glo luminescence, 24 h, dry powder, set 5 (AID 602126)
# Conditions: not given
# Procedure, shortened: (§1)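 Technique: CellTiter-Glo ATP luminescence; System: ldlA[mSR-BI] cells, cell viability measurement; Amount: 4,000 ldlA[mSR-BI] cells per well; Incubation: 24 h compound exposure at 37 °C, then 10 min with detection reagent.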
row,SMILES,AC50
1,CC(C(=O)NC1CCCC1)N(C(=O)Cn1nnc(-c2ccc(Cl)cc2)n1)C1CCCCC1 (stereo unspecified),> 70 µM (inactive)
2,C[C@@H]1CN([C@@H](C)CO)C(=O)c2cc(NC(=O)Cc3cn(C)c4ccccc34)ccc2O[C@@H]1CN(C)S(=O)(=O)c1ccc(Cl)cc1,> 70 µM (inactive)
3,C[C@@H]1CN([C@H](C)CO)C(=O)c2cc(NC(=O)Cc3cn(C)c4ccccc34)ccc2O[C@@H]1CN(C)S(=O)(=O)c1ccc(Cl)cc1,> 70 µM (inactive)
4,CS(=O)(=O)N1CCc2cc(-c3csc(NC(=O)c4ccco4)n3)ccc21,> 70 µM (inactive)
5,CCCN1CCc2cc(-c3csc(NC(=O)c4cc(OC)cc(OC)c4)n3)ccc21,> 70 µM (inactive)
6,O=C(Nc1ccc(-c2nc3cc(NC(=O)c4ccccc4[N+](=O)[O-])ccc3o2)cc1)c1ccccc1[N+](=O)[O-],36.3 µM
7,CCOc1ccccc1/C=C/c1onc(C)c1S(=O)(=O)N1CCC(C(=O)NC(C)(C)C)CC1,> 70 µM (inactive)
8,COc1cc(OC)cc(C(=O)Nc2nc(-c3ccc4c(c3)CCN4C(=O)OC(C)(C)C)cs2)c1,> 70 µM (inactive)
9,CCC(=O)Nc1ccc(-c2csc(N)n2)cc1,> 70 µM (inactive)
10,O=C(Nc1cc(C(F)(F)F)ccc1Cl)c1ccccc1NS(=O)(=O)c1ccc(Cl)cc1,0.285 µM
11,O=C(Nc1ccc(-c2nc3ccc(NC(=O)c4ccc(Cl)cc4)cc3[nH]2)cc1)c1ccc(Cl)cc1,1.3 µM
12,COc1cc(OC)cc(C(=O)Nc2nc(-c3ccc4c(c3)CCN4C(=O)CN(C)C)cs2)c1,20.2 µM
13,COc1ccc(-c2nc(CC(=O)N(C3CCCCC3)C(C)C(=O)NC3CCCC3)cs2)cc1OC (stereo unspecified),67 µM
14,O=C(Nc1ccc(-c2nc3cc(NC(=O)c4ccccc4Cl)ccc3o2)cc1)c1ccccc1Cl,43.9 µM
15,O=C(Nc1ccccc1Cl)c1ccccc1NS(=O)(=O)c1ccccc1,37.2 µM
16,CC(C)NC(=O)Nc1cccc2c1O[C@H](CN(C)Cc1ccc(Cl)c(Cl)c1)[C@@H](C)CN([C@@H](C)CO)C2=O,> 70 µM (inactive)
17,Cc1cc(SC(C)C(=O)Nc2ncc(Cl)cc2Cl)nc2ccccc12 (stereo unspecified),35.1 µM
18,C[C@H](CO)N1C[C@H](C)[C@H](CN(C)S(=O)(=O)c2ccc(F)cc2)Oc2ccc(NC(=O)Cc3cn(C)c4ccccc34)cc2C1=O,> 70 µM (inactive)

row,SMILES,AC50
1,COc1cc(OC)cc(C(=O)Nc2nc(-c3ccc4[nH]ccc4c3)cs2)c1,15.6 µM
2,COc1ccc(-c2nnn(CC(=O)N(C3CCCCC3)C(C)(C)C(=O)NC3CCCC3)n2)cc1OC,> 70 µM (inactive)
3,C[C@H]1CN([C@@H](C)CO)C(=O)c2cccc(NC(=O)Nc3ccc(F)cc3)c2O[C@@H]1CN(C)Cc1ccc(Cl)c(Cl)c1,21.6 µM
4,COc1ccc(-c2nnn(CC(=O)N(CC(=O)NC3CCCC3)C3CCCCC3)n2)cc1OC,> 70 µM (inactive)
5,CCC(=O)N1CCc2cc(-c3cn4ccccc4n3)ccc21,15.8 µM
6,C[C@@H]1CN([C@@H](C)CO)C(=O)c2cc(NC(=O)Cc3cn(C)c4ccccc34)ccc2O[C@@H]1CN(C)S(=O)(=O)c1ccc(F)cc1,> 70 µM (inactive)
7,CCC(=O)N1CCc2cc(-c3csc(NC(=O)c4cccc(OC(F)(F)F)c4)n3)ccc21,> 70 µM (inactive)
8,CCC(=O)N1CCc2cc(-c3csc(NC(=O)c4cccc(OC)n4)n3)ccc21,66.5 µM
9,Cc1cc(C)n(CC(=O)NC2CCCc3c2cnn3-c2ccc(C)c(C)c2)n1 (stereo unspecified),> 70 µM (inactive)
10,CCC(=O)N1CCc2cc(-c3csc(NC(=O)c4cccs4)n3)ccc21,64.4 µM
11,O=C(CN(C(=O)Cn1nnc(-c2ccc(Cl)c(Cl)c2)n1)C1CCCCC1)NC1CCCC1,46.2 µM
12,CCC(=O)N1CCc2cc(-c3csc(NC(=O)c4ccco4)n3)ccc21,> 70 µM (inactive)
13,CC(C(=O)NC1CCCC1)N(C(=O)Cn1nnc(-c2ccc3c(c2)OC(F)(F)O3)n1)C1CCCCC1 (stereo unspecified),55.2 µM
14,COc1ccc(-c2cc(CC(=O)N(C3CCCCC3)C(C)C(=O)NC3CCCC3)no2)cc1OC (stereo unspecified),> 70 µM (inactive)
15,COc1ccc([C@H]2CC(=O)C=C(c3cccc4c3sc3ccccc34)C2)cc1OC,> 70 µM (inactive)
16,CCc1cc2cc3c(cc2nc1SCC(=O)OC(C)C)OCO3,> 70 µM (inactive)
17,C[C@H]1CN([C@@H](C)CO)C(=O)c2cc(NC(=O)Nc3ccccc3)ccc2O[C@@H]1CN(C)Cc1ccc(Cl)c(Cl)c1,57 µM
18,CC(C(=O)NC1CCCC1)N(C(=O)Cn1nnc(-c2cccc(F)c2)n1)C1CCCCC1 (stereo unspecified),> 70 µM (inactive)

# System: not listed separately
# Assay: as above
# Conditions: ldlA[mSR-BI] CHO cells viability, CellTiter-Glo ATP luminescence, 24 h; at 35 µM (top of the series)
# Procedure, shortened: as §1
row,SMILES,"activity change, negative = cytotoxicity"
1,C[C@H](CO)N1C[C@H](C)[C@H](CN(C)S(=O)(=O)c2ccc(F)cc2)Oc2ccc(NC(=O)Cc3ccccc3)cc2C1=O,-6.53% (inactive)
2,CCC(=O)N1CCc2cc(-c3csc(NC(=O)c4cc5cccnc5o4)n3)ccc21,-0.539% (inactive)
3,C[C@H]1CN([C@@H](C)CO)C(=O)c2cccc(NC(=O)Nc3ccccc3)c2O[C@@H]1CN(C)Cc1ccc(Cl)c(Cl)c1,-98.2% (inactive)
4,CCC(=O)N1CCc2cc(-c3coc(NC(=O)c4ccco4)n3)ccc21,-8.19% (inactive)
5,COc1ccc(-c2nnn(CC(=O)N(C3CCCCC3)C(C)C(=O)NC(C)C)n2)cc1OC (stereo unspecified),-0.753% (inactive)
